Results reported in ChEMBL document CHEMBL1146457, “Tetrahydrofuran lignans from Nectandra megapotamica with trypanocidal activity” (J Nat Prod, 2004).

Assays:
Trypanosoma cruzi [1] = test: Trypanocidal activity against Trypanosoma cruzi Y trypomastigotes infected in mouse macrophage at 2 uM; type: functional
How it was run: (§1)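 Trypomastigotes were harvested from mouse macrophage cultures, about 2 × 10^6 parasites/mL, in RPMI 1640 in 96-well plates. Compounds were dissolved in DMSO and diluted in blood to final 2.0, 8.0 and 32.0 µM, with 1% DMSO. Plates were incubated at 4 °C, and percent lysis was read by MTT colorimetry, in triplicate. Negative control: infected blood plus DMSO.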

Trypanosoma cruzi [2] = test: Antitrypanosomal activity against Trypanosoma cruzi Y trypomastigotes infected in mouse macrophage; type: functional, organism-based; how it was run: as §1
Trypanosoma cruzi [3] = test: Trypanocidal activity against Trypanosoma cruzi Y trypomastigotes infected in mouse macrophage at 8 uM; type: functional; how it was run: as §1
Trypanosoma cruzi [4] = test: Trypanocidal activity against Trypanosoma cruzi Y trypomastigotes infected in mouse macrophage at 32 uM; type: functional; how it was run: as §1
Trypanosoma cruzi [5] = test: Trypanocidal activity against Trypanosoma cruzi Y trypomastigotes infected in mouse macrophage at 250 ug/ml; type: functional, organism-based
How it was run: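 Positive-control wells had gentian violet at 250 µg/mL against trypomastigotes from mouse macrophage cultures, about 2 × 10^6 parasites/mL, in RPMI 1640 in blood. Incubation was at 4 °C, and percent lysis was measured by MTT colorimetric method, in triplicate.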

| SMILES | IC50 (Trypanosoma cruzi [2]) | Activity (Trypanosoma cruzi [1]) | Activity (Trypanosoma cruzi [3]) | Activity (Trypanosoma cruzi [4]) | IC50 (Trypanosoma cruzi [5]) |
| --- | --- | --- | --- | --- | --- |
| COc1ccc([C@@H]2O[C@H](c3ccc4c(c3)OCO4)[C@@H](C)[C@@H]2C)cc1OC [CALOPIPTIN] | 12.6 µM | 21.4% | 49.2% | 60.3% | – |
| CN(C)c1ccc(C(=C2C=CC(=[N+](C)C)C=C2)c2ccc(N(C)C)cc2)cc1 [GENTIAN VIOLET] | – | – | – | – | 76 µM |
| COc1cc([C@H]2O[C@@H](c3ccc(OC)c(OC)c3)[C@@H](C)[C@@H]2C)ccc1O [ARISTOLIGNIN] | 34.8 µM | 34.2% | 46.8% | 47.6% | – |

Now from value to compound, other results behind:

| IC50 (Trypanosoma cruzi [2]) | SMILES | Activity (Trypanosoma cruzi [1]) | Activity (Trypanosoma cruzi [3]) | Activity (Trypanosoma cruzi [4]) | IC50 (Trypanosoma cruzi [5]) |
| --- | --- | --- | --- | --- | --- |
| 2.2 µM | COc1ccc([C@@H]2O[C@H](c3ccc4c(c3)OCO4)[C@@H](C)[C@H]2C)cc1OC [MACHILIN G] | 54.8% | 53.6% | 94% | – |
| 4.4 µM | COc1ccc([C@H]2O[C@@H](c3ccc(OC)c(OC)c3)[C@H](C)[C@@H]2C)cc1OC [GALGRAVIN] | 44% | 56.3% | 59.9% | – |
| 12.2 µM | COc1ccc([C@H]2O[C@H](c3ccc(OC)c(OC)c3)[C@@H](C)[C@H]2C)cc1OC [GANSCHISANDRINE] | 36.5% | 49.2% | 55.6% | – |
| 47.3 µM | COc1cc([C@H]2O[C@@H](c3ccc(O)c(OC)c3)[C@H](C)[C@@H]2C)ccc1O [NECTANDRIN B] | 23% | 25% | 48% | – |
| 17400 µM | COc1cc([C@H]2O[C@@H](c3ccc(OC)c(OC)c3)[C@H](C)[C@@H]2C)ccc1O [NECTANDRIN A] | 10.2% | 13.5% | 18% | – |
